Active and inactive are the calls of the source. The rule behind the calls is not given here.
Key:
[1] = test system: Escherichia coli; test: Binding affinity to Escherichia coli supercoiled plasmid pBR322 DNA at 50 uM after 3 hrs at 37 degC using ethidium bromide by gel electrophoresis
How it was run: (§1)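 Supercoiled pBR322 (3.5 nM) incubated with agent at 0.5, 5 or 50 µM for 3 h at 37 °C in bisphosphate–EDTA (BPE) buffer, pH 7.4; chlorambucil 50 µM as control. Dilutions freshly made in water from 8 mM DMSO stock. Forms resolved on 1% agarose in 1× TAE, ethidium bromide-stained; supercoiled, EcoRI-linearised and nicked open-circular plasmid as markers.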

[2] = test system: Escherichia coli; test: Induction of Escherichia coli supercoiled plasmid pBR322 DNA cleavage at 0.5 uM to 50 uM after 3 hrs at 37 degC using ethidium bromide by gel electrophoresis; how it was run: as §1
[3] = test system: Escherichia coli; test: Binding affinity to Escherichia coli supercoiled plasmid pBR322 DNA at 50 uM after 24 hrs using ethidium bromide by gel electrophoresis
How it was run: (§2)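 Supercoiled pBR322 (3.5 nM) exposed to agent at 24 h at ambient temperature in BPE buffer, pH 7.4; chlorambucil as control. Supercoiled, open-circular and linear forms separated by 1% agarose electrophoresis in 1× TAE, ethidium bromide-stained, with supercoiled, linear (EcoRI-cut) and nicked plasmid controls.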

[4] = Induction of alkylation of 5'-FAM-labeled scrambled duplex oligonucleotide DNA (unknown origin) at guanine residues at 5 to 50 uM after 24 hrs by sequencing gel analysis
[5] = test system: Escherichia coli; test: Induction of Escherichia coli supercoiled plasmid pBR322 DNA cleavage at 0.5 uM after 3 hrs at 37 degC using ethidium bromide by gel electrophoresis
How it was run: (§3)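 Supercoiled pBR322 (3.5 nM) incubated with agent at 0.5, 5 or 50 µM in BPE buffer pH 7.4 for 3 h at 37 °C. Agent diluted fresh in water from DMSO stock. Products resolved on 1% agarose gel in 1× TAE and stained with ethidium bromide. Controls on gel were supercoiled, EcoRI-linearised and open circular plasmid markers. Chlorambucil at 50 µM was the reference agent.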

[6] = test system: Escherichia coli; test: Induction of Escherichia coli supercoiled plasmid pBR322 DNA cleavage at 0.5 uM to 50 uM after 24 hrs using ethidium bromide by gel electrophoresis; how it was run: as §2
[7] = test system: Escherichia coli; test: Induction of Escherichia coli supercoiled plasmid pBR322 DNA cleavage at 5 uM after 3 hrs at 37 degC using ethidium bromide by gel electrophoresis; how it was run: as §3
[8] = Reactive aziridinium ion formation in distilled water assessed as dihydroxyl substituted product formation at 80 uM at 37 degC after 15 mins by ESI-MS analysis; assay type: physicochemical; settings: buffer, 0.25 h
How it was run: (§4)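 An 80 µM solution of agent in distilled water was kept at 37 °C. Aliquots were taken at 0, 15, 30, 45, 60 and 120 min, diluted with methanol and analysed by ESI-MS for hydroxyl-substituted and aziridinium ion species.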

[9] = Reactive aziridinium ion formation in distilled water assessed as electrophilic aziridinium formation at 80 uM at 37 degC after 15 mins by ESI-MS analysis; assay type: physicochemical; settings: buffer, 0.25 h; how it was run: as §4
[10] = test system: Escherichia coli; test: Induction of Escherichia coli supercoiled plasmid pBR322 DNA cleavage at 50 uM after 24 hrs using ethidium bromide by gel electrophoresis
How it was run: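 Supercoiled pBR322 (3.5 nM) incubated with agent in BPE buffer pH 7.4 at ambient temperature for 24 h. Products resolved on 1% agarose gel in 1× TAE and stained with ethidium bromide. Supercoiled, linear and open circular plasmid markers were run alongside.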

[11] = test system: Escherichia coli; test: Induction of Escherichia coli supercoiled plasmid pBR322 DNA cleavage at 50 uM after 3 hrs at 37 degC using ethidium bromide by gel electrophoresis; how it was run: as §3

| Compound | Activity [2] | Activity [4] | Activity [5] | also measured |
| --- | --- | --- | --- | --- |
| COc1ccc(OC(=O)[C@H](CCCCN2CC(Cl)CC(C)(C)C2)N2CC(Cl)CC(C)(C)C2)c2ccccc12 (stereo partly drawn) | inactive | Active | – | Activity [1]: Active; Activity [3]: Active |
| CC1(C)CC(Cl)CN(CCCCN2CC(Cl)CC(C)(C)C2)C1 (stereo not drawn) | – | – | Active | – |
| CC1(C)CC(Cl)CN(CCCCCCN2CC(Cl)CC(C)(C)C2)C1 (stereo not drawn) | – | – | Active | – |
| COC(=O)[C@H](CCCCN1CC(Cl)CC(C)(C)C1)N1CC(Cl)CC(C)(C)C1 (stereo partly drawn) | Active | Active | – | Activity [6]: Active; Activity [7]: Active; Activity [8]: Active; Activity [9]: Active |
| CC1(C)CC(Cl)CN(CCCC[C@@H](C(=O)OCCc2ccccc2)N2CC(Cl)CC(C)(C)C2)C1 (stereo partly drawn) | Active | Active | – | Activity [6]: Active |
| CC1(C)CC(Cl)CN(CCCC[C@@H](C(=O)Oc2cccc3ccccc23)N2CC(Cl)CC(C)(C)C2)C1 (stereo partly drawn) | inactive | Active | – | Activity [1]: Active; Activity [3]: Active |
| CC1(C)CC(Cl)CN(CCCC[C@@H](C(=O)OCc2ccccc2)N2CC(Cl)CC(C)(C)C2)C1 (stereo partly drawn) | Active | Active | – | Activity [6]: Active |
| CC1(C)CC(Cl)CN(CCCCCN2CC(Cl)CC(C)(C)C2)C1 (stereo not drawn) | – | – | Active | – |
| O=C(O)CCCc1ccc(N(CCCl)CCCl)cc1 | – | – | – | Activity [10]: inactive; Activity [11]: inactive |
| CC1(C)CC(Cl)CN(CCCC[C@@H](C(=O)OCCCc2ccccc2)N2CC(Cl)CC(C)(C)C2)C1 (stereo partly drawn) | inactive | Active | – | – |
| CC1(C)CC(Cl)CN(CCCN2CC(Cl)CC(C)(C)C2)C1 (stereo not drawn) | – | – | Active | – |
